# Columns and labels:
# MCF7:TAM1 = assay: Growth inhibition of tamoxifen-resistant human MCF7:TAM1 cells measured after 5 days by Hoechst 33342 dye based imaging analysis; format: functional, cell-based; conditions: MCF7:TAM1, 120 h
# Summary of the method: (§1)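 Cells seeded at 2000/well in their maintenance medium, treated once the next day with compound (0.1 nM–10 μM; 0.1% DMSO final). Day 5 Hoechst 33342 staining with imaging count. Survival normalized to DMSO (100%) and JQ1 3 μM (0%). IC50 given as mean ± SEM from at least two passages, each in triplicate.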
# [1] = target: E3 ubiquitin-protein ligase TRIM33 (Homo sapiens, UniProt Q9UPN9); assay: Binding affinity to human partial length TRIM33 phd bromodomain (D882 to A1087 residues) expressed in bacterial expression system by BROMOscan assay
# Summary of the method: (§2)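 BROMOscan panel of 40 bromodomains. Kd for DNA-tagged bromodomains determined by competition against an immobilized proprietary reference ligand.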
# [2] = Growth inhibition of tamoxifen-sensitive human MCF7:WS8 cells measured after 5 days by Hoechst 33342 dye based imaging analysis; format: functional; conditions: MCF7:WS8, 120 h; summary of the method: as §1
# [3] = Growth inhibition of human T47D:TDG cells harboring ESR1 D538G mutant measured after 5 days by Hoechst 33342 dye based imaging analysis; format: functional; conditions: 120 h; summary of the method: as §1
# [4] = target: Histone acetyltransferase KAT2A (Homo sapiens, UniProt Q92830); assay: Binding affinity to human partial length GCN5L2 (E726 to K837 residues) expressed in bacterial expression system by BROMOscan assay; summary of the method: as §2
# [5] = target: ATPase family AAA domain-containing protein 2 (Homo sapiens, UniProt Q6PL18); assay: Binding affinity to human partial length ATAD2A (Q981 to R1108 residues) expressed in bacterial expression system by BROMOscan assay; summary of the method: as §2
# [6] = target: Histone acetyltransferase KAT2B (Homo sapiens, UniProt Q92831); assay: Binding affinity to human partial length PCAF (G715 to D831 residues) expressed in bacterial expression system by BROMOscan assay; summary of the method: as §2
# [7] = target: Bromodomain-containing protein 7 (Homo sapiens, UniProt Q9NPI1); assay: Binding affinity to human partial length BRD7 (L125 to R254 residues) expressed in mammalian expression system by BROMOscan assay; summary of the method: as §2
# T47D = assay: Growth inhibition of tamoxifen-sensitive human T47D cells measured after 5 days by Hoechst 33342 dye based imaging analysis; format: functional, cell-based; conditions: 120 h; summary of the method: as §1
# [8] = Growth inhibition of fulvestrant-resistant human MCF7:CFR cells measured after 5 days by Hoechst 33342 dye based imaging analysis; format: functional, cell-based; conditions: 120 h
# Summary of the method: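 MCF-7:CFR cells kept 2 days in phenol red-free RPMI 1640 with 10% charcoal–dextran FBS, then seeded at 2000 cells/well. Single treatment at 0.1 nM–10 μM (0.1% DMSO final) for 5 days. Nuclei stained with Hoechst 33342 and counted by imaging. Survival normalized to DMSO (100%) and JQ1 3 μM (0%). Mean ± SEM from at least two passages, triplicates in each.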
# [9] = target: Bromodomain and PHD finger-containing protein 3 (Homo sapiens, UniProt Q9ULD4); assay: Binding affinity to human partial length BRPF3 (E588 to G701 residues) expressed in bacterial expression system by BROMOscan assay; summary of the method: as §2
# [10] = target: Nucleosome-remodeling factor subunit BPTF (Homo sapiens, UniProt Q12830); assay: Binding affinity to human partial length FALZ (S2791 to H2911 residues) expressed in bacterial expression system by BROMOscan assay; summary of the method: as §2
# Cytochrome P450 3A4 = Cytochrome P450 3A4 (Homo sapiens, UniProt P08684); assay: Inhibition of human CYP3A4; format: ADME
# [11] = target: Bromodomain-containing protein 8 (Homo sapiens, UniProt Q9H0E9); assay: Binding affinity to human partial length BRD8 BD2 (D1095 to F1235 residues) expressed in mammalian expression system BROMOscan assay; summary of the method: as §2
# [12] = target: Transcription intermediary factor 1-alpha (Homo sapiens, UniProt O15164); assay: Binding affinity to human partial length TRIM24 phd bromodomain (P790 to P977 residues) expressed in bacterial expression system by BROMOscan assay; summary of the method: as §2
# [13] = target: SWI/SNF-related matrix-associated actin-dependent regulator of chromatin subfamily A member 4 (Homo sapiens, UniProt P51532); assay: Binding affinity to human partial length SMARCA4 (A1448 to S1575 residues) expressed in bacterial expression system by BROMOscan assay; summary of the method: as §2
# [14] = target: Bromodomain adjacent to zinc finger domain protein 2B (Homo sapiens, UniProt Q9UIF8); assay: Binding affinity to human partial length BAZ2B (S2054 to S2168 residues) expressed in bacterial expression system by BROMOscan assay; summary of the method: as §2
# [15] = target: ATPase family AAA domain-containing protein 2B (Homo sapiens, UniProt Q9ULI0); assay: Binding affinity to human partial length ATAD2B (Q955 to R1082 residues) expressed in bacterial expression system by BROMOscan assay; summary of the method: as §2
# [16] = Growth inhibition of tamoxifen-resistant human MCF7:5C cells measured after 5 days by Hoechst 33342 dye based imaging analysis; format: functional; conditions: 120 h; summary of the method: as §1
# [17] = target: Bromodomain and WD repeat-containing protein 1 (Homo sapiens, UniProt Q9NSI6); assay: Binding affinity to human partial length WDR9 bromodomain 2 (A1310 to E1430 residues) expressed in bacterial expression system by BROMOscan assay; summary of the method: as §2
# [18] = Growth inhibition of fulvestrant-resistant human MCF7:CFR 3D spheroid cells at 100 nM supplemented with fresh medium containing compound every 2 to 3 days for 9 days by celltitre-glo assay relative to control; format: functional
# Summary of the method: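 MCF-7:CFR cells seeded at 1000 cells/well in ultralow-attachment round-bottom plates and grown 24 h untreated as spheroids. Half the medium then replaced with 2× treatment medium, repeated every 2–3 days. Viability read by CellTiter-Glo 3D luminescence at day 9 and normalized to blank (medium plus reagent).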
# [19] = Growth inhibition of tamoxifen and palbociclib-resistant human MCF7:CPR cells measured after 5 days by Hoechst 33342 dye based imaging analysis; format: functional; conditions: 120 h; summary of the method: as §1
# [20] = target: SWI/SNF-related matrix-associated actin-dependent regulator of chromatin subfamily A member 2 (Homo sapiens, UniProt P51531); assay: Binding affinity to human partial length SMARCA2 (S1377 to Q1486 residues) expressed in bacterial expression system by BROMOscan assay; summary of the method: as §2
# Protein polybromo-1 = Protein polybromo-1 (Homo sapiens, UniProt Q86U86); assay: Binding affinity to human partial length PBRM1 bromodomain 2 (S178 to E291 residues) expressed in bacterial expression system by BROMOscan assay; summary of the method: as §2
# Sequence of Bromodomain and PHD finger-containing protein 3 (Q9ULD4 whole entry, the tested form may be a part): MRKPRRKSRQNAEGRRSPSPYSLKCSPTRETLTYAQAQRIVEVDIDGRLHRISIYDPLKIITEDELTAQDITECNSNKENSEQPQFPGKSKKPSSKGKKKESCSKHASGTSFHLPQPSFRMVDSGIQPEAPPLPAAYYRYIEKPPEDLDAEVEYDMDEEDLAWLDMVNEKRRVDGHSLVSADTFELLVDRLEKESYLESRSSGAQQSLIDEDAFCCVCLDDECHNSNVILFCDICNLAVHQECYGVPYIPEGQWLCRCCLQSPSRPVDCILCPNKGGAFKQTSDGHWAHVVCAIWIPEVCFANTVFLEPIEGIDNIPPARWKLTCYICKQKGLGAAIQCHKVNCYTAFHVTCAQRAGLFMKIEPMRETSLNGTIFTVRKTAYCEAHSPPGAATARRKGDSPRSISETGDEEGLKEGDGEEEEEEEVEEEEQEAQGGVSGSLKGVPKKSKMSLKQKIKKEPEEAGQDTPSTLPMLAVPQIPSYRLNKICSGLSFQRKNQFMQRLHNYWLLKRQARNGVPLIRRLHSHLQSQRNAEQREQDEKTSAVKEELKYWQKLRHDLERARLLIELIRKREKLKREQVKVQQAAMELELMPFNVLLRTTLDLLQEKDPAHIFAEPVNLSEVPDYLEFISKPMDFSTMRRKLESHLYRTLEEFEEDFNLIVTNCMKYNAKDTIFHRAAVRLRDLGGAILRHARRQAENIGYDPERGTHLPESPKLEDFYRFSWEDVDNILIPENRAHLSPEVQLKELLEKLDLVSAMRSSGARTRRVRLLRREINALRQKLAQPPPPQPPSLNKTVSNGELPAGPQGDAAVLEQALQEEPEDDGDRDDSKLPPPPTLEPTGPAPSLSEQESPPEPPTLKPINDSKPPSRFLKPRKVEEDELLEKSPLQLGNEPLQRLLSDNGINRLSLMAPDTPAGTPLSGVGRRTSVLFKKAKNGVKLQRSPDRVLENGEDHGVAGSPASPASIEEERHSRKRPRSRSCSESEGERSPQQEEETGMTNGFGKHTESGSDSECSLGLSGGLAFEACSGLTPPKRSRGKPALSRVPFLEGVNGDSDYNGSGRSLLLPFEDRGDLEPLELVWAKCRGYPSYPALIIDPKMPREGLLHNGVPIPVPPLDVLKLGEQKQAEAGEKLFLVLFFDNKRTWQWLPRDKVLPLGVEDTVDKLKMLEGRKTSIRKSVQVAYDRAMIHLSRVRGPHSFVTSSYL
# Sequence of Bromodomain adjacent to zinc finger domain protein 2B (Q9UIF8 whole entry, the tested form may be a part): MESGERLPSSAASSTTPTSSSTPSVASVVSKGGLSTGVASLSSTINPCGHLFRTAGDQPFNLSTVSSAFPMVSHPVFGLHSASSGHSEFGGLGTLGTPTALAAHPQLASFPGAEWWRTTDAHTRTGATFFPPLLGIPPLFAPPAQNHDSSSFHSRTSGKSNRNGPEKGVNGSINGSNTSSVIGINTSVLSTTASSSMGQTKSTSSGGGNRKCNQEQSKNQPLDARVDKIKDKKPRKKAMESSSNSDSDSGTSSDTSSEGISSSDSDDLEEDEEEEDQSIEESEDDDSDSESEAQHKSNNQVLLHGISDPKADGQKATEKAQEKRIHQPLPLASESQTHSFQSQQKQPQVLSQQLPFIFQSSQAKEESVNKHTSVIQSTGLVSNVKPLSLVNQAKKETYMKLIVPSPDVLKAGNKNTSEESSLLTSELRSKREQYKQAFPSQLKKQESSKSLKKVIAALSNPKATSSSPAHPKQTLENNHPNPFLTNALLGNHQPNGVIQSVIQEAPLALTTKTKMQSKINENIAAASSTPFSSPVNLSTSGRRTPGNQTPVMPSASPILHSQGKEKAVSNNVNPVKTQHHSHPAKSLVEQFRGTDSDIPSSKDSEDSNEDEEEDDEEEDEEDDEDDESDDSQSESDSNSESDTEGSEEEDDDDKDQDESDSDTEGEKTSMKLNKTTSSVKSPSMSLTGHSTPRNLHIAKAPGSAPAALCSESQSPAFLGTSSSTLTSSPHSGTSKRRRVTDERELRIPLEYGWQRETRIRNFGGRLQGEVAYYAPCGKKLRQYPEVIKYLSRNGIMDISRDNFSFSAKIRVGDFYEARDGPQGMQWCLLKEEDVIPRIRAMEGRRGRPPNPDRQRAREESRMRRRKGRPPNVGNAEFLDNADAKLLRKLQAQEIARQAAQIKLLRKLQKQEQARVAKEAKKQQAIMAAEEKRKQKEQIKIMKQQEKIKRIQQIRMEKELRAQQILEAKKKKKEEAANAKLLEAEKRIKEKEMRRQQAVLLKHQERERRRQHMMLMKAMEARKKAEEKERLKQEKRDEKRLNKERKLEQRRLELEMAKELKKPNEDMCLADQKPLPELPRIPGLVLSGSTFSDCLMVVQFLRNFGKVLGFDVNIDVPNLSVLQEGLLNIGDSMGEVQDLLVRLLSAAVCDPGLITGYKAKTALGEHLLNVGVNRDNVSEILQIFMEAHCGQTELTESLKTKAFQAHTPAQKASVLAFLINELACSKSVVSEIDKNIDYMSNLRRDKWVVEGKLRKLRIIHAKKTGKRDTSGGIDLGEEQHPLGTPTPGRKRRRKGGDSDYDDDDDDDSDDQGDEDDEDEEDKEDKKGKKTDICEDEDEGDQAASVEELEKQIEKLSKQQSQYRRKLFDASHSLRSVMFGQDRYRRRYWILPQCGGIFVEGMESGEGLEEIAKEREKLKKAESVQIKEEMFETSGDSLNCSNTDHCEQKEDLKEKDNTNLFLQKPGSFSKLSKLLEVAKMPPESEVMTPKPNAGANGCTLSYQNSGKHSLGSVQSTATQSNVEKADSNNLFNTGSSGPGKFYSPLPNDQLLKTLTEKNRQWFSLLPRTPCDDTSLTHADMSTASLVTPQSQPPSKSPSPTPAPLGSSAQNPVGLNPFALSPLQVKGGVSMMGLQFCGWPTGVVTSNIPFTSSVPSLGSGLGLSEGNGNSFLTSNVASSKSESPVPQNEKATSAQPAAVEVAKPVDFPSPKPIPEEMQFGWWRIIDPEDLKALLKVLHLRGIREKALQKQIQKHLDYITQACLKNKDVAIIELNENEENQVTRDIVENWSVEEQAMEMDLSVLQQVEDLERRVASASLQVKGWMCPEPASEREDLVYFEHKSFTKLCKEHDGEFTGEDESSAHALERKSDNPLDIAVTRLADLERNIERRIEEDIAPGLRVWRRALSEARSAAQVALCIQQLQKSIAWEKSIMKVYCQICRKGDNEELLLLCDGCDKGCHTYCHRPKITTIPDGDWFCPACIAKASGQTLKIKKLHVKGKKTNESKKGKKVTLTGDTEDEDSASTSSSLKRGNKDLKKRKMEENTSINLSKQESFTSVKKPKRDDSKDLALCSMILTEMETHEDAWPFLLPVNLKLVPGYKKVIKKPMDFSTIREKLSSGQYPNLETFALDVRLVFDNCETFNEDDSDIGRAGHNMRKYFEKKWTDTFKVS
# Sequence of Bromodomain-containing protein 7 (Q9NPI1 whole entry, the tested form may be a part): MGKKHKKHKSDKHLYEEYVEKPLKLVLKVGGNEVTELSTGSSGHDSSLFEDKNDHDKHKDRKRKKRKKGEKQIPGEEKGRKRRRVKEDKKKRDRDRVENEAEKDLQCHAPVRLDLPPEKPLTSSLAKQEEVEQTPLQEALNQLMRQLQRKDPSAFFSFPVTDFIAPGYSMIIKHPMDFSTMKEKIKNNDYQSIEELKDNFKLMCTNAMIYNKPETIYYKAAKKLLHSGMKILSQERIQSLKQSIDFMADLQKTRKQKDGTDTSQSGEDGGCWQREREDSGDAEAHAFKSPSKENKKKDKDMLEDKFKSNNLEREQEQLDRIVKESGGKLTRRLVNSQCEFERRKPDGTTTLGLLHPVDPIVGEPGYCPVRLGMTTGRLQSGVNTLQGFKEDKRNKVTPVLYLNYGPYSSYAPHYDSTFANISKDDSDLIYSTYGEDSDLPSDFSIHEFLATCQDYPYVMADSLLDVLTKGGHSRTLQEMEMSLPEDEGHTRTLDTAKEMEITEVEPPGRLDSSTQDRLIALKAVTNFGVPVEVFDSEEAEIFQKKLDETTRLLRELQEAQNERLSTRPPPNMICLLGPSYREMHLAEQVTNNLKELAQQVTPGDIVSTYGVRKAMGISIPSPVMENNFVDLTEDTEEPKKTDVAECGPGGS
# Sequence of Histone acetyltransferase KAT2A (Q92830 whole entry, the tested form may be a part): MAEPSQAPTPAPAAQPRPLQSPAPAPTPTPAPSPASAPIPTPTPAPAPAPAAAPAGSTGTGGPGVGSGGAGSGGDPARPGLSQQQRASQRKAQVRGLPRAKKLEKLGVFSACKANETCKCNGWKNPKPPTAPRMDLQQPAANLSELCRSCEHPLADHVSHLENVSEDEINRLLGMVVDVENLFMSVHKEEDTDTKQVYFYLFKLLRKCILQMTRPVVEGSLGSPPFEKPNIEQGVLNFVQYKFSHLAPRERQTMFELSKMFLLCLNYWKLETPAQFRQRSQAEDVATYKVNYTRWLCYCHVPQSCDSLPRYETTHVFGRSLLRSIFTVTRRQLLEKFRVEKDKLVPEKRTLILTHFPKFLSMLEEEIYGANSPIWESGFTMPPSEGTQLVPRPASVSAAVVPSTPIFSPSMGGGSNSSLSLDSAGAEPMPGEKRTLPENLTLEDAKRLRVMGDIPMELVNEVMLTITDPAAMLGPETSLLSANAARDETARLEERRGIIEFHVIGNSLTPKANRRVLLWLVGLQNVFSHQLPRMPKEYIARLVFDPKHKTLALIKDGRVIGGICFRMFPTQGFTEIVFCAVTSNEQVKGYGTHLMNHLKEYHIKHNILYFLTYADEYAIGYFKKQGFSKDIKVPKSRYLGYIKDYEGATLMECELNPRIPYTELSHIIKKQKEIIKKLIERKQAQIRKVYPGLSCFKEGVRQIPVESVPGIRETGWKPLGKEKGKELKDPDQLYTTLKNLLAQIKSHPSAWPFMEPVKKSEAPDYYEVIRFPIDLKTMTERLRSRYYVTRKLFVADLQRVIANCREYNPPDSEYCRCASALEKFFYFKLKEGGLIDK
compound,measurement,setting,value
CCS(=O)(=O)Nc1cc(-c2cn(C)c3c(=O)[nH]ccc23)cc2c1ccn2C(C)(c1ccccn1)c1ccccn1,IC50,MCF7:TAM1; read-out: IC50,< 10 nM
same,IC50,MCF7:TAM1; read-out: pIC50 (converted),3.16 nM
same,Kd,[1],> 10000 nM
same,IC50,[2]; read-out: IC50,< 10 nM
same,IC50,[2]; read-out: pIC50 (converted),3.98 nM
same,IC50,[3]; read-out: IC50,< 10 nM
same,IC50,[3]; read-out: pIC50 (converted),6.31 nM
same,Kd,[4],> 10000 nM
same,Kd,[5],> 10000 nM
same,Kd,[6],> 10000 nM
same,Kd,[7],> 10000 nM
same,IC50,T47D; read-out: IC50,< 10 nM
same,IC50,T47D; read-out: pIC50 (converted),3.16 nM
same,IC50,[8],0.9 nM
same,Kd,[9],> 10000 nM
same,Kd,[10],> 10000 nM
same,IC50,Cytochrome P450 3A4,≥ 10000 nM
same,Kd,[11],> 10000 nM
same,Kd,[12],> 10000 nM
same,Kd,[13],> 10000 nM
same,Kd,[14],> 10000 nM
same,Kd,[15],> 10000 nM
same,IC50,[16]; read-out: IC50,< 10 nM
same,IC50,[16]; read-out: pIC50 (converted),2 nM
same,Kd,[17],> 10000 nM
same,growth inhibition (GI),[18],100%
same,IC50,[19],< 10 nM
same,Kd,[20],> 10000 nM
same,Kd,Protein polybromo-1,> 10000 nM

# — ChEMBL document CHEMBL4610112, “Novel Pyrrolopyridone Bromodomain and Extra-Terminal Motif (BET) Inhibitors Effective in Endocrine-Resistant ER+ Breast Cancer with Acquired Resistance to Fulvestrant and Palbociclib” (J Med Chem, 2020)
